From ChEMBL document CHEMBL1125849, “Synthesis of the 2-amino-4-phosphonobutanoic acid analogues (E)- and (Z)-2-amino-2,3-methano-4-phosphonobutanoic acid and their evaluation as inhibitors of hippocampal excitatory neurotransmission” (J Med Chem, 1991)

Key:
Format in all cases: functional
[1] = species: Rattus norvegicus; test: Inhibitory activity against Hippocampal Excitatory Neurotransmission using lateral perforant path (LPP)in rat hippocamapl slice Tested as racemic mixtures
How it was run: (§1)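 Rat transverse hippocampal slices (450 μm) from urethane-anesthetized animals, held in oxygenated bicarbonate medium, pH 7.4. Recording in a microperfusion chamber at 34 °C. Field potentials in the dentate molecular layer: outer third for LPP, middle third for MPP. Placement checked with L-AP4. Drug started at threshold and doubled every 4 min. IC50 taken from fractional response versus log concentration, as a weighted mean.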

[2] = species: Rattus norvegicus; test: Inhibitory activity against Hippocampal Excitatory Neurotransmission using medial perforant path (MPP) in rat hippocamapl slice Tested as racemic mixtures; how it was run: as §1
[3] = Ratio is IC50 vales of medial perforant path (MPP) to that of lateral perforant path (LPP)
How it was run: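 Ratio of MPP to LPP IC50 values from rat hippocampal slice field-potential recordings. Dentate molecular layer recorded, middle third (MPP) and outer third (LPP), at 34 °C. Concentration doubled every 4 min. Each IC50 is a weighted mean taken from fractional-response versus log-concentration curves.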

[4] = Rattus norvegicus, Perforant path

Compound | IC50 [1] | IC50 [2] | Ratio [3] | IC50 [1, 4] | IC50 [2, 4]
NC1(C(=O)O)CC1CP(=O)(O)O (stereo in doubt; 5) | 18 µM | 1580 µM | 88 | – | –
N[C@]1(C(=O)O)CC[C@@H](P(=O)(O)O)C1 | – | – | 2.5 | 960 µM | 2400 µM
N[C@@H](CCP(=O)(O)O)C(=O)O | – | – | 18 | – | –
N[C@]1(C(=O)O)CC[C@H](P(=O)(O)O)C1 | – | – | 31 | 130 µM | 1850 µM
NC1(C(=O)O)CC1CP(=O)(O)O (stereo in doubt; 6) | – | 81 µM | 4.8 | 17 µM | –
